Activity calls are given as the source filed them. The calls are words filed in the database; no cut-off is given here.
Tests used:
Rattus norvegicus [1] = test: Reduction in blood pressure in normotensive Wistar rat at 10 mg/kg, po by radiotelemetry relative to control; type: functional; parameters: scale not given: the % may be the effect or the level left
How it was run: (§1)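 Conscious normotensive rats with telemetric implants received oral doses of 1, 3 or 10 mg/kg. Mean arterial pressure and heart rate were recorded continuously beyond 24 h.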

Rattus norvegicus [2] = test: In vivo activation of sGC in po dosed renin-transgenic rat carrying [RenTG(mRRen2)27] gene assessed as decrease in mortality pretreated with NO-synthase inhibitor L-NAME followed by compound administration twice daily for 21 days and measured on day 1, 8 and 15; type: functional, organism-based; conditions: dose 1-10 mg/kg, time 21.0 day
How it was run: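 L-NAME-treated renin transgenic rats were dosed at 1, 3 or 10 mg/kg BID, with placebo controls (n = 24 placebo, 18 per dose). Mortality was recorded.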

Rattus norvegicus [3] = test: In vivo activation of sGC in Wistar rate assessed as decrease in blood pressure at 0.03 to 0.1 mg/kg, iv administered as bolus injection; type: functional, organism-based; conditions: dose 0.03-0.1 mg/kg
How it was run: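 Anaesthetized rats received an iv bolus of 0.03 or 0.1 mg/kg, with or without ODQ pretreatment. Blood pressure and heart rate were recorded over time.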

Rattus norvegicus [4] = test: Effect on heart rate in spontaneous hypertensive Wistar rat at 0.1 mg/kg, po by radiotelemetry; type: functional, organism-based
How it was run: (§2)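 Spontaneously hypertensive rats were given single oral doses of 0.1–3.0 mg/kg. Mean arterial pressure and heart rate were monitored for at least 24 h post dose, as % change.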

Heart = test: Reduction in coronary perfusion pressure in heart isolated from Wistar rat at highest concentration relative to control; type: functional; parameters: scale not given: the % may be the effect or the level left
How it was run: (§3)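 Rat hearts in Langendorff perfusion were exposed to 10 nM–10 μM. Coronary perfusion pressure, heart rate, LVDP and +dp/dt were recorded.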

[5] = Blood clearance in Beagle dog at 0.3 mg/kg, iv measured up to 24 hrs by LC-MS analysis; type: ADME, organism-based, Canis lupus familiaris; conditions: whole blood
[6] = molecular target: T1, Guanylate cyclase soluble subunit alpha-1 (Rattus norvegicus) (UniProt P19686); test: Activation of recombinant rat sGC alpha1 subunit expressed in CHO cells assessed as induction of [32P-cGMP] formation by measuring fold change at 0.01 uM using alpha-[32P-GTP] as substrate measured after 6 mins by luminescence assay; conditions: filed as activator
T1 sequence (whole entry): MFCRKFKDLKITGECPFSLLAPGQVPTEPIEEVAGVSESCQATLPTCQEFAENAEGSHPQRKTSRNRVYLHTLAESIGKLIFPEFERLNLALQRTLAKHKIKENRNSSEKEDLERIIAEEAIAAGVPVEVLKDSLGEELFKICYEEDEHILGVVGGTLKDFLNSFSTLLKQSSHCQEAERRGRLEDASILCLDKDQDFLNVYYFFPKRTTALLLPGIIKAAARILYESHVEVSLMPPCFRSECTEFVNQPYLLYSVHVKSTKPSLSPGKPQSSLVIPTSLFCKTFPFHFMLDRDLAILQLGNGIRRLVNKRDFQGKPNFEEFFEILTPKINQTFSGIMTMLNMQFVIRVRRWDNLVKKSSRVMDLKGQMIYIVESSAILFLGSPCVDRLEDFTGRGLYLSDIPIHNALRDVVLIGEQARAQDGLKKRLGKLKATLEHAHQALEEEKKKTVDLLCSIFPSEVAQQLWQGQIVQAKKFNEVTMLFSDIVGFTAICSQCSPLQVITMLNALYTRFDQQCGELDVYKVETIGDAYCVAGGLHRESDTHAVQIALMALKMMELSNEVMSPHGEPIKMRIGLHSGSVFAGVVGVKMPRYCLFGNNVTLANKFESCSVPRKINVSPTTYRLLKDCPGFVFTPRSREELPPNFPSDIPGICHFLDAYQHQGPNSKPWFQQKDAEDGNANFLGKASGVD
How it was run: (§4)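 Highly purified recombinant sGC enzyme was tested for stimulation of cGMP production across 0.01 to 100 μM of compound. The read-out was fold activation over basal enzyme activity. The method followed earlier published sGC stimulator/activator characterization.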

Rattus norvegicus [7] = test: Effect on tachycardia reflex in normotensive Wistar rat at 1 to 10 mg/kg, po by radiotelemetry; type: functional, organism-based; conditions: dose 1-10 mg/kg; how it was run: as §1
[8] = molecular target: T1, Guanylate cyclase soluble subunit alpha-1 (Rattus norvegicus); test: Activation of recombinant rat sGC alpha1 subunit expressed in CHO cells assessed as induction of [32P-cGMP] formation by measuring efficacy using alpha-[32P-GTP] as substrate measured after 6 mins by luminescence assay relative to control; type: cell-based; conditions: filed as activator
[9] = Blood clearance in Wistar rat at 0.3 mg/kg, iv measured up to 24 hrs by LC-MS analysis; type: ADME, organism-based; conditions: whole blood
How it was run: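 Rats dosed iv at 0.3 mg/kg; blood clearance determined.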

[10] = Induction of CYP3A4 in human hepatocytes using phenacetin as substrate incubated for 60 mins by LC-MS/MS analysis; conditions: 1 h
Rattus norvegicus [11] = organism: Rattus norvegicus; test: Effect on left ventricular diastolic pressure in Wistar rat; type: functional; how it was run: as §3
Rattus norvegicus [12] = test: In vivo activation of sGC in po dosed renin-transgenic rat carrying [RenTG(mRRen2)27] gene assessed as decrease in proteinuria pretreated with NO-synthase inhibitor L-NAME followed by compound administration twice daily for 21 days; type: functional, organism-based; conditions: dose 1-10 mg/kg, time 21.0 day
How it was run: (§5)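 L-NAME-treated renin transgenic rats were dosed BID. At study end, protein-to-creatinine ratio (mg/mmol) came from urinary protein and creatinine. Creatinine clearance (mL/min) came from plasma and urinary creatinine plus urine volume.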

Rattus norvegicus [13] = test: Effect on blood pressure in spontaneous hypertensive Wistar rat at 0.1 mg/kg, po by radiotelemetry; type: functional, organism-based; how it was run: as §2
[14] = molecular target: T1, Guanylate cyclase soluble subunit alpha-1 (Rattus norvegicus); test: Activation of recombinant rat sGC alpha1 subunit expressed in CHO cells assessed as induction of [32P-cGMP] formation by measuring fold change at 100 uM using alpha-[32P-GTP] as substrate measured after 6 mins by luminescence assay; conditions: filed as activator; how it was run: as §4
Rattus norvegicus [15] = test: Cardioprotective activity in renin-transgenic rat carrying [[…]] gene assessed as reduction in heart hypertrophy at 1 to 10 mg/kg, po bid for 21 days; type: functional, organism-based; conditions: dose 1-10 mg/kg, time 21.0 day
Rattus norvegicus [16] = test: Effect on blood pressure in normotensive Wistar rat at 1 to 3 mg/kg, po by radiotelemetry; type: functional, organism-based; conditions: dose 1-3 mg/kg
[17] = Activation of recombinant rat sGC expressed in CHO cells by luminescence assay; type: cell-based; conditions: CHO
How it was run: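 Stable CHO reporter cell line overexpressing rat sGC; cGMP formation read as luminescence. EC50 from concentration–response. MEC taken as lowest concentration giving at least threefold increase in basal luminescence.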

[18] = Half life in Beagle dog at 0.3 mg/kg, iv measured up to 24 hrs by LC-MS analysis; type: ADME, organism-based, Canis lupus familiaris; conditions: in vivo
Rattus norvegicus [19] = test: In vivo activation of sGC in po dosed renin-transgenic rat carrying [RenTG(mRRen2)27] gene assessed as increase in creatinine clearance pretreated with NO-synthase inhibitor L-NAME followed by compound administration twice daily for 21 days; type: functional, organism-based; conditions: dose 1-10 mg/kg, time 21.0 day; how it was run: as §5
[20] = Volume of distribution at steady state in Beagle dog at 0.3 mg/kg, iv measured up to 24 hrs by LC-MS analysis; type: ADME, organism-based, Canis lupus familiaris; conditions: in vivo, read-out: Vdss
[21] = Activation of recombinant rat sGC expressed in CHO cells pretreated with ODQ for 3 hrs followed by compound treatment by luminescence assay; type: cell-based
[22] = Oral bioavailability in Wistar rat at 0.3 mg/kg measured up to 24 hrs by LC-MS analysis; type: ADME, organism-based; conditions: in vivo

For `C[C@H]([C@H](C(=O)Nc1cc([C@@H](CC(=O)O)C2CC2)ccc1Cl)c1ccc(Cl)cc1)C(F)(F)F` [RUNCACIGUAT], the Activity (Rattus norvegicus [1]) was “<=15%”, the Activity (Rattus norvegicus [2]) was “Dose-Dependent Effect” and the Activity (Rattus norvegicus [3]) was “Dose-Dependent Effect”. For the same compound, the Activity (Rattus norvegicus [4]) was “inactive”, the Activity (Heart) was 45% and the clearance [5] was 23.3 mL/min/kg. For the same compound, the fold change (FC) [6] was 2.6, the Activity (Rattus norvegicus [7]) was “Active” and the Efficacy [8] was 58%. The clearance [9] was 3.5 mL/min/kg, the Activity [10] was 256 nM and the Activity (Rattus norvegicus [11]) was “inactive”. The Activity (Rattus norvegicus [12]) was “Dose-Dependent Effect”, the Activity (Rattus norvegicus [13]) was “inactive” and the fold change (FC) [14] was 9.3. For the same compound, the Activity (Rattus norvegicus [15]) was “Active”, the Activity (Rattus norvegicus [16]) was “inactive” and the EC50 [17] was 11.2 nM. The half-life [18] was 4.3 h, the Activity (Rattus norvegicus [19]) was “Dose-Dependent Effect” and the Vd [20] was 2.8 L/kg. It also gave an EC50 [21] of 2.1 nM and a bioavailability [22] of 95%.

— ChEMBL document CHEMBL4808182, “Discovery of the Soluble Guanylate Cyclase Activator Runcaciguat (BAY 1101042)” (J Med Chem, 2021)
